“And” between values parts separate entries of the source, which are not always exact repeats. Equal values may be shown once.
Experiments:
A. baumannii [1] = test: Broth microdilution MIC, alone and with AR-12; format: cell-based, Acinetobacter baumannii; settings: for MIC: strain 34299 (JMI Laboratories), drug alone; for fold reduction of MIC in the presence of 4 μg/ml of AR-12: MDR A. baumannii (2 out of 4 strains tested); for MIC (4 µg/ml AR-12): strain 34299, with 4 µg/ml AR-12
Procedure, shortened: (§1)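 Colonies from Mueller-Hinton II agar (37°C, overnight) were suspended in PBS, sized by OD600 and diluted in CAMHB, giving a final inoculum of 5×10^5 CFU/ml. Single-drug MICs: 96-well round-bottom plates, static 37°C for 18–24 h, growth scored visually. Checkerboard: twofold polymyxin B or colistin (0.13–64 or 128 μg/ml) against twofold test compound (1–64 or 128 μg/ml; DMSO stock), incubated 16–20 h.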

B. mallei = format: cell-based, Burkholderia mallei
B. pseudomallei = format: cell-based, Burkholderia pseudomallei
Enterobacter cloacae = format: cell-based
K. pneumoniae [2] = test: Broth microdilution MIC, alone and with AR-12; format: cell-based, Klebsiella pneumoniae; settings: for MIC: drug alone; for MIC (4 µg/ml AR-12): with 4 µg/ml AR-12
Procedure, shortened: as §1

Proteus mirabilis = format: cell-based
Providencia stuartii = format: cell-based
Serratia marcescens = format: cell-based
[3] = test system: panel of MDR Gram-negative pathogenic bacterial strains; test: Broth dilution MIC, whole panel; format: cell-based; settings: for fold reduction of MIC in the presence of AR-12: certain polymyxin-resistant Gram-negative bacterial strains
Procedure, shortened: as §1

[4] = test system: A. baumannii strains and K. pneumoniae strains; test: Dansyl polymyxin permeability assay; format: cell-based; settings: increasing concentrations of AR-12; depending on the strain; DP 0.6 μM
Procedure, shortened: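 Log-phase cells (overnight culture subcultured 1:100 for 2–3 h) were pelleted at 0.5 OD-equivalent and resuspended in 1 ml of 5 mM HEPES at room temperature. Fluorescence was read at room temperature (ex 320, em 500 nm), with cell-free wells subtracted. Two or more repeats.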

[5] = test system: A. baumannii and K. pneumoniae strains; test: N-phenyl-1-naphthylamine; format: cell-based; settings: AR-12 4 μg/ml and 8 μg/ml
Procedure, shortened: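 Cell suspensions were prepared as for the dansyl polymyxin assay (log phase, in 5 mM HEPES). Cells were added at 1:4 to a HEPES/NPN/test compound mix, in triplicate. Fluorescence was read at room temperature (ex 355, em 405 nm), with cell-free wells subtracted. Two or more independent repeats.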

[6] = Pharmacokinetic study in mice, oral; format: in vivo, Balb/c mice
Procedure, shortened: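 Female Balb/c mice received a single oral dose of test compound at 80 mg/kg, formulated at 8 mg/mL in 10% Solutol HS 15. Plasma was sampled at 0, 0.5, 1, 2, 4, 8, 10 and 24 h, with 3 mice per time point. Drug levels were quantified by HPLC.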

[7] = Maximum tolerated dose in mice; format: in vivo; settings: p.o.
Protein binding in mice = format: in vitro ADME
cyclooxygenase 2 (COX-2) = settings: eukaryotic host; cited from earlier work
Francisella strains = settings: cited from earlier work
[8] = test system: Francisella tularensis and F. novicida in THP-1 macrophages; settings: cited from earlier work
[9] = test system: ampicillin and kanamycin-resistant E. coli strain; settings: laboratory-generated ampicillin and kanamycin-resistant E. coli; cited from earlier work
[10] = test system: MDR clinical isolate of N. gonorrhoeae; settings: cited from earlier work
A. baumannii [11] = test: Bacterial growth assay; format: cell-based, Acinetobacter baumannii
Procedure, shortened: (§2)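 Cultures were grown overnight (~16 h) in CAMHB at 37°C with shaking, then subcultured 1:100 for 2–3 h to log phase. 5×10^5 CFU/ml were dispensed into CAMHB wells holding preset drug concentrations, in triplicate. Plates were shaken at 37°C, with OD600 read automatically every 15 min for 24 h. Two or more independent repeats.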

K. pneumoniae [12] = test: Bacterial growth assay; format: cell-based, Klebsiella pneumoniae
Procedure, shortened: as §2

[13] = strain 30835 (JMI Laboratories)

Compound	MIC (A. baumannii [1])	MIC (B. mallei)	MIC (B. pseudomallei)	MIC (K. pneumoniae [2]; strain 0010 (CDC))	MIC (K. pneumoniae [2]; strain 101434 (USAMRIID))	MIC (K. pneumoniae [2]; strain 101522 (USAMRIID))	MIC (K. pneumoniae [2]; strain 101783 (USAMRIID))	MIC (Proteus mirabilis)	MIC (Providencia stuartii)	MIC (Serratia marcescens)	fold reduction of MIC in the presence of 4 μg/ml of AR-12 (A. baumannii [1])	MIC (4 µg/ml AR-12) (A. baumannii [1])	MIC (4 µg/ml AR-12) (K. pneumoniae [2]; strain 0010)	MIC (K. pneumoniae [2]; [13])	MIC (4 µg/ml AR-12) (K. pneumoniae [2]; strain 30835)	MIC (4 µg/ml AR-12) (K. pneumoniae [2]; strain 101434)	MIC (4 µg/ml AR-12) (K. pneumoniae [2]; strain 101783)	MIC (4 µg/ml AR-12) (Proteus mirabilis)	MIC (4 µg/ml AR-12) (Providencia stuartii)	MIC (4 µg/ml AR-12) (Serratia marcescens)	other results
NCC(=O)Nc1ccc(-n2nc(C(F)(F)F)cc2-c2ccc3c(ccc4ccccc43)c2)cc1 [AR-12]	>128 µg/mL	>128 µg/mL	>128 µg/mL	>64 µg/mL	>64 µg/mL	>64 µg/mL	>64 µg/mL	>64 µg/mL	>64 µg/mL	>64 µg/mL											MIC (Enterobacter cloacae): >64 µg/mL; lowest AR-12 concentration at which the potentiating activity was observed for majority of the MDR strains ([3]; combination with polymyxin B or colistin): 4 µg/mL; MIC of AR-12 alone ([3]; panel of MDR pathogens, tested upto 64 µg/ml): > 64 µg/mL; enhancement of dansyl polymyxin B (DP) fluorescence [4]: 25–50 fold; effect on NPN fluorescence (outer membrane permeability) [5]: increased the fluorescence of NPN; bioavailability [6]: poor; AUC (0–24 hrs) ([6]; 80 mg/kg, p.o., q.d.): 41.4 µg·h/mL; Cmax ([6]; 80 mg/kg, p.o., q.d.): 2.1 µg/mL; Tmax ([6]; 80 mg/kg, p.o., q.d.): 10 h; plasma levels sustained over a 24 hrs period ([6]; 80 mg/kg, p.o., q.d.): 1.5–2.1 μg/mL and ~ 2 μg/mL; maximum tolerated dose [7]: 100 mg/kg; protein bound (Protein binding in mice): 99%; COX-2 inhibitory activities (cyclooxygenase 2 (COX-2)): devoid of cyclooxygenase 2 (COX-2) inhibitory activities; direct antibacterial activity (Francisella strains): did not have any direct antibacterial activity; intracellular survival of bacteria in macrophages [8]: inhibit the intracellular survival; bacterial growth [9]: significantly inhibited the growth; bacterial proliferation [10]: reduced the proliferation
colistin	>64 µg/mL			8 µg/mL	>64 µg/mL	>64 µg/mL	>64 µg/mL	>64 µg/mL	>64 µg/mL	>64 µg/mL	4–16 fold	4 µg/mL	8 µg/mL	>64 µg/mL	16 µg/mL	16 µg/mL	1 µg/mL	>64 µg/mL	>64 µg/mL	>64 µg/mL	MIC (4 µg/ml AR-12) (Enterobacter cloacae): 16 µg/mL; fold reduction of MIC in the presence of 4 μg/ml of AR-12 (K. pneumoniae [2]; MDR K. pneumoniae (polymyxin B 7 out of 7, colistin 5 out of 7 strains tested)): 4–60 fold; MIC (4 µg/ml AR-12) (K. pneumoniae [2]; strain 101522): 8 µg/mL; fold reduction of MIC in the presence of AR-12 [3]: 4–60 fold; colistin concentration giving growth inhibition (A. baumannii [11]; MDR A. baumannii 34299, colistin alone): > 32 µg/mL; colistin concentration giving growth inhibition (A. baumannii [11]; MDR A. baumannii 34299, in the presence of 4 μg/ml AR-12): 1 µg/mL; colistin concentration giving growth inhibition (A. baumannii [11]; polymyxin sensitive ATCC A. baumannii 19606, colistin alone): 0.5 µg/mL; colistin concentration giving growth inhibition (A. baumannii [11]; polymyxin sensitive ATCC A. baumannii 19606, in the presence of 4 μg/ml AR-12): 0.015 µg/mL; colistin concentration giving growth inhibition (K. pneumoniae [12]; MDR K. pneumoniae 30835, colistin alone): 8 µg/mL; colistin concentration giving growth inhibition (K. pneumoniae [12]; MDR K. pneumoniae 30835, in the presence of 4 μg/ml AR-12): 1 µg/mL; colistin concentration giving growth inhibition (K. pneumoniae [12]; polymyxin sensitive ATCC K. pneumoniae 13833, colistin alone): 2 µg/mL; colistin concentration giving growth inhibition (K. pneumoniae [12]; polymyxin sensitive ATCC K. pneumoniae 13833, in the presence of 4 μg/ml AR-12): 0.125 µg/mL
polymyxin B	16 µg/mL	128 µg/mL	>128 µg/mL	2 µg/mL	64 µg/mL	64 µg/mL	>64 µg/mL	>64 µg/mL	>64 µg/mL	>64 µg/mL	4–16 fold	≤2 µg/mL	2 µg/mL	128 µg/mL	≤2 µg/mL	16 µg/mL	2 µg/mL	64 µg/mL and >64 µg/mL	>64 µg/mL	>64 µg/mL and 64 µg/mL	MIC (4 µg/ml AR-12) (B. mallei): 128 µg/mL; MIC (4 µg/ml AR-12) (B. pseudomallei): >128 µg/mL; fold reduction of MIC in the presence of AR-12 [3]: 4–60 fold
